Screening data from PubChem BioAssay.
GRIN3A LBD mod: modulators (binders) of human NR3A ligand-binding domain; NR3A LBD differential scanning fluorimetry, Tm shift; 0% = protein alone, 100% = glycine-bound protein; Tm shift relative to glycine control, % at 25 µM; hit rate 2.5% among 340,000;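 active means melting temperature shift of at least 10% of the positive control shift, at one fixed dose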
CSC inhib: blocks cancer stem cells. cancer stem cell-like cells viability, luminescence. inhibition, % at 7.5 µM. hit rate 1.1% among 300,000; in the data active means inhibition above about 75%; inconclusive means no clear call, values can overlap the other calls; tested in HMLE shEcad cells
Beta apoptosis: beta cell apoptosis inhibition. hit rate 0.8% among 300,000. protection from apoptosis, % (test concentration not listed). INS-1E cytokine-induced death, ATP luminescence, 48 h; percent of positive-control rescue, neutral wells zero;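 active means Every replicate reaches about 75%, or at least half do and their mean reaches it too, limit read from the data; inconclusive means At least half of replicates reach the limit but their mean does not; inactive means Under half of replicates reach the limit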;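 further: higher means more ATP so stronger rescue from cytokine killing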
CHOP inh: inhibitors of CHOP induction in ER stress response | CHO-K1 CHOP-promoter luciferase, tunicamycin-induced, 15-18 h | inhibition, % at 10 µM | hit rate 3.8% among 220,000 | AID 2732;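 active means compounds that reduced the stress-induced luciferase reporter signal by more than about 70% of percent inhibition, limit read from the data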
T cruzi repl: T. cruzi replication inhibition; T. cruzi beta-gal in NIH3T3, luminescence, 90 h; inhibition, % (no concentration beside the values); hit rate 1.4% among 300,000; AID 1885;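 active means mean inhibition across valid replicates above about 55%, limit read from the data; inconclusive means mean below that limit but half or more replicates reach it; inactive means mean below it, under half of replicates reach it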;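 further: signal also drops with host cell toxicity which is not excluded here; higher percent means less beta-gal luminescence so fewer parasites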
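Test system: β-gal T. cruzi (Tulahuen C4) inside NIH/3T3 cells / Quantity: 5,000 cells/well / Measured by: luminescence from GalScreen with 0.05% NP40, read after 60 min / Medium: DMEM plus 2% FBS / Measure: parasite load inhibition, % / Reagent: Tulahuen C4 trypomastigotes, 5000/well / Schedule: co-culture of at least 90 h after 3 h attachment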
PREPL inhibitor: inhibitors of human prolyl oligopeptidase-like enzyme PREPL; Q4J6C6; recombinant PREPL, fluorescence polarization activity-based probe; inhibition, % at 5.96 µM; hit rate 0.68% among 320,000; in the data active means inhibition above about 43%
Target sequence (Q4J6C6 whole entry, looked up): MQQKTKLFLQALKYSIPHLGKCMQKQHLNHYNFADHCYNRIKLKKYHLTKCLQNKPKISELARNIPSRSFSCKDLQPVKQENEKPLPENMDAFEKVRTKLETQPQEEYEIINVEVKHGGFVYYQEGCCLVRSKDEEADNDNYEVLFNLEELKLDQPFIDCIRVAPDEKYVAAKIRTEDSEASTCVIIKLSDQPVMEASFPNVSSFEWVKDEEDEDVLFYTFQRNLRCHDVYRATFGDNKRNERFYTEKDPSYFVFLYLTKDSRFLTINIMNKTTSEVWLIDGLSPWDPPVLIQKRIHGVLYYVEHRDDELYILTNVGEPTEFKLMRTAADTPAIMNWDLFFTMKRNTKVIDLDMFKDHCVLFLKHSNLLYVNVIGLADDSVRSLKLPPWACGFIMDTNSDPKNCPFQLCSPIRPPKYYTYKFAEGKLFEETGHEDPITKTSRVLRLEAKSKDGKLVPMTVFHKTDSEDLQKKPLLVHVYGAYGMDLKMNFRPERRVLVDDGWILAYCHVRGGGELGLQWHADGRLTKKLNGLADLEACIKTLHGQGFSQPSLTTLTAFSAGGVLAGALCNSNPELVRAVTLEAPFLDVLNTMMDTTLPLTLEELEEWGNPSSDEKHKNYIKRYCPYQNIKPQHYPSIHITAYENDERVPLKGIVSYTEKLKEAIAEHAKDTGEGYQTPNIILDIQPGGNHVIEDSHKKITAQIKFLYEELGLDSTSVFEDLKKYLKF
CHOP inh conf: confirmation of CHOP induction inhibitors | shares compounds with CHOP inh | CHO-CHOP promoter luciferase reporter, tunicamycin-induced, luminescence | inhibition, % at 10 µM | hit rate 45% among 2,100;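 active means mean of three repeat readings of reporter signal inhibition above a set limit, cut at about 70% in these data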
Of the large screens only hits and unclear results are named; the others gave an inactive call (follow-up assays come after a bar, where shown). Most compounds without a hit are left out; they make up all but 6.7% or so of the library.

CSCCC1NC2(C(=O)Nc3c(C)cc(Cl)cc32)[C@@H]2C(=O)N(C3CCCC3)C(=O)[C@H]12 (some centres undefined)	CHOP inh 104.2 (no result: Beta apoptosis) | CHOP inh conf inactive
CC(C)=CCc1c(O)cc2oc3c(CC=C(C)C)c(O)c(O)c(CC=C(C)C)c3c(=O)c2c1O	CHOP inh 97.1 (no result: Beta apoptosis) | CHOP inh conf 120.0
NC(=O)c1ccc(C(F)(F)F)n(Cc2ccc(Cl)cc2)c1=O	CHOP inh 97.4 | CHOP inh conf 82.3
O=C(Nc1ccccn1)c1cc(-c2cccnc2)nc2ccc(Br)cc12	CHOP inh 103.0 | CHOP inh conf inactive
CCOc1ccccc1NC1=C(OC)C(=O)C(Nc2ccccc2OCC)=C(OC)C1=O	none (no result: CSC inhib, Beta apoptosis, CHOP inh, T cruzi repl, PREPL inhibitor)
CN(CC1CCOCC1)C(=O)CC1C(=O)NCCN1Cc1ccc(F)c(F)c1 (centres undefined)	none (no result: CHOP inh)
Cn1c(=O)c2c(nc3n2CC(O)CN3c2ccc(O)cc2)n(C)c1=O (centres undefined)	none (no result: CHOP inh)
CCOc1ccccc1C(=O)Nc1ccc(S(=O)(=O)Nc2nccc(C)n2)cc1	none (no result: CHOP inh)
COc1ccc(C(=O)Nc2nnc(-c3ccco3)s2)cc1	CHOP inh 106.8 | CHOP inh conf 73.4
Cc1ccc(/C=N/N2C(=S)SC(C)(C)C2N(O)C(=O)Nc2ccc([N+](=O)[O-])cc2)cc1 (centres undefined)	GRIN3A LBD mod 12.4, CHOP inh 103.1 | CHOP inh conf 78.1
O=C(Nc1ccc(Cl)cc1)Nc1ccc(N2CCCC2)c(S(=O)(=O)Nc2ccccc2Cl)c1	GRIN3A LBD mod 31.6, Beta apoptosis 86.9, CHOP inh 99.5 | CHOP inh conf 73.2
CCOC(=O)c1nc(S(C)(=O)=O)ncc1Cl	none (no result: CSC inhib, Beta apoptosis, CHOP inh) | CHOP inh conf 92.3
CCCCN=c1scc(-c2ccc3c(c2)NC(=O)CO3)n1N=C1CCCC1	CHOP inh 106.0 | CHOP inh conf 105.1
Cc1csc(C(C)N(C)C(=O)c2ccc(OC3CCN(Cc4ccccn4)CC3)cc2)n1 (centres undefined)	none (no result: CHOP inh)
O=c1c(Br)c(Br)cnn1-c1ccccc1	CHOP inh 106.0 (no result: CSC inhib, Beta apoptosis, T cruzi repl, PREPL inhibitor) | CHOP inh conf 118.0
CCOC(=O)N=Nc1c2ccccc2c2nc3no[nH]c3nc12	GRIN3A LBD mod 24.6, CHOP inh 104.5 (no result: CSC inhib, Beta apoptosis, PREPL inhibitor) | CHOP inh conf 112.0
CCCc1cc(C(=O)Nc2cc(Br)ccc2O)no1	none (no result: CHOP inh) | CHOP inh conf inactive
O=[N+]([O-])c1ccc(N2CCN(c3ccccc3O)CC2)c(Cl)c1	CHOP inh 96.2 | CHOP inh conf inactive
Cc1ccnc(NS(=O)(=O)c2ccc(NC(=O)c3cc(=O)c4ccccc4o3)cc2)n1	none (no result: CHOP inh)
CCOc1ccc(C(=O)Nc2ccc(N3CCN(C)CC3)cc2)cc1Br	none
COc1ccccc1C1=NN(C(=O)c2ccccc2)C(c2ccc(Br)cc2)C1 (centres undefined)	none (no result: CHOP inh)
CC(C)[C@H](NS(=O)(=O)c1cccc(C(F)(F)F)c1)C(=O)OCC(=O)NC(=O)NCc1ccco1	none (no result: CHOP inh, T cruzi repl)
COc1ccccc1Oc1ccc(NC(=O)c2ccccc2C)cc1	none
COc1ccc(N(CC(O)Cn2c3ccccc3c3ccccc32)S(=O)(=O)c2ccccc2)cc1 (centres undefined)	none
COc1ccccc1NC(=O)c1ccccc1NC(=O)c1ccccn1	none (no result: CSC inhib, Beta apoptosis, CHOP inh, T cruzi repl, PREPL inhibitor)
O=[N+]([O-])c1ccc(S(=O)(=O)CC(CN2CCCCC2)N2CCCCC2)cc1 (centres undefined)	CSC inhib 78.3, CHOP inh 105.1 | CHOP inh conf 95.3
COc1ccc(CN2CCN(CCc3ccccc3)C(CCO)C2)cc1Cn1cncn1 (centres undefined)	none
Cc1cc(C)n(CCc2nc(-c3ccc(F)cc3)cs2)n1	none
COc1ccc(C(=O)N2CCC3(CC2)NCCc2[nH]cnc23)cc1	none (no result: CHOP inh)
O=Cc1cccc(OC(=O)c2ccc(Cl)cc2Cl)c1	CHOP inh 100.9 (no result: GRIN3A LBD mod) | CHOP inh conf inactive
COc1ccc(/C=N/NC(=O)Nc2cccc3nsnc23)c(OC)c1	none (no result: T cruzi repl)
Cc1ccc(-n2ncc(Br)c(Br)c2=O)cc1	CHOP inh 104.8, T cruzi repl 74.6 (no result: CSC inhib, Beta apoptosis, PREPL inhibitor) | CHOP inh conf 120.8
COc1cc(OC)c(C(=O)OCC(=O)N2CCOCC2)cc1OC	none (no result: CHOP inh)
O=[N+]([O-])c1cc2oc3c(c2c(C=NCc2ccccc2)c1O)CCCC3	CHOP inh 99.2 | CHOP inh conf inactive
O=C(NNc1nc2ccccc2s1)Nc1ccc(Cl)c(Cl)c1	GRIN3A LBD mod 15.9, CHOP inh 105.6 | CHOP inh conf inactive
CC1(CNC(=O)C(=O)NCC2(C)CO2)CO1 (centres undefined)	none (no result: CSC inhib, Beta apoptosis, CHOP inh, T cruzi repl, PREPL inhibitor)
O=C(O)C(c1ccccc1)C1(O)CC2CCC1C2 (centres undefined)	none (no result: CSC inhib, Beta apoptosis, CHOP inh, T cruzi repl, PREPL inhibitor)
CC(C)Cn1c(N)c(C(=O)COC(=O)CC23CC4CC(CC(C4)C2)C3)c(=O)n(C)c1=O	Beta apoptosis 105.2, CHOP inh 98.0 | CHOP inh conf 90.0
COc1cc2oc(=O)cc(-c3ccc(-c4ccc(C(F)(F)F)cc4)cc3)c2c(OC)c1OC	none (no result: CSC inhib, Beta apoptosis, CHOP inh, T cruzi repl, PREPL inhibitor)
Cc1ccccc1CNc1ccc(C(CC(N)=O)NC(=O)c2ccc(Br)cc2)cc1[N+](=O)[O-] (centres undefined)	CSC inhib 110.5, Beta apoptosis 90.5, CHOP inh 103.2 | CHOP inh conf inactive
C=C(C)c1nc(Oc2ccccc2)nc(Oc2ccccc2)n1	none (no result: CSC inhib, Beta apoptosis, CHOP inh, T cruzi repl, PREPL inhibitor)
Cc1ccc(C(=O)COC(=O)c2cc(=O)[nH]c3ccccc23)cc1C	CHOP inh 102.4 | CHOP inh conf inactive
COc1ccc(C(=O)NNC2=Nc3cccc4cccc2c34)cc1	none
CN(CC(=O)Nc1ccccc1Cl)C(=O)COC(=O)c1cnccn1	none (no result: CHOP inh)
COc1ccc(C2=CC(=O)C[C@H](c3ccc(F)cc3)C2)c(OC)c1	none (no result: CHOP inh, T cruzi repl)
Cc1c([N+](=O)[O-])cnc(Sc2ccccc2)c1[N+](=O)[O-]	none (no result: CHOP inh)
O=C(C#Cc1ccccc1)c1cccc([N+](=O)[O-])c1	CHOP inh 107.0 (no result: CSC inhib, Beta apoptosis) | CHOP inh conf inactive
COc1ccc(-c2csc(-n3ncc(C(=O)O)c3C(F)(F)F)n2)cc1	none (no result: CHOP inh)
CC(C)Cn1c(=O)c2ccccc2c2ccccc2c1=O	CHOP inh 103.3 | CHOP inh conf inactive
COC(=O)CCC(=O)OC1(C)C(=O)C2=CN(c3ccc(OC)cc3)C(c3ccc(OC)cc3)=CC2=C(Br)C1=O (centres undefined)	none (no result: CHOP inh)
Oc1ccc(Oc2ccc3c(C(F)(F)F)cc(C(F)(F)F)nc3n2)cc1	CHOP inh 98.4 | CHOP inh conf 101.1
OCCNC(=S)NCc1ccccc1	none
C/C(=N\OCc1cccc(C(=O)O)c1)c1ccc(Cl)cc1	CHOP inh 96.3 | CHOP inh conf 111.4
Cc1ccc(C(=O)c2c(C)oc3c2C(=O)C(=O)c2ccccc2-3)cc1	Beta apoptosis 124.1, CHOP inh 115.2, T cruzi repl inconclusive | CHOP inh conf inactive
Cc1cc(C)c(S(=O)(=O)c2ccccc2)c(OC(=O)c2cc(F)c(F)cc2Cl)n1	CHOP inh 107.5 | CHOP inh conf 138.6
COc1cccc(N2CCN(S(=O)(=O)c3ccc(-n4cnnn4)cc3)CC2)c1	none (no result: CHOP inh)
